Data as given in ChEMBL document CHEMBL3352586, “Pyridyl benzamides as a novel class of potent inhibitors for the kinetoplastid Trypanosoma brucei” (J Med Chem, 2014).
Converted amounts (≈) assume the structure as drawn.

Key:
[1] = Kinetic solubility of the compound at 10 mg/ml at pH 6.5 by nephelometry; type: physicochemical; details: buffer, read-out: Kinetic_solubility
How it was run: (§1)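 Kinetic solubility was read by nephelometry at pH 2 and pH 6.5 and reported as μg/mL ranges.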

[2] = test system: Trypanosoma brucei brucei; test: Trypanocidal activity against Trypanosoma brucei brucei after 72 hrs by hemocytometry relative to control; type: functional
How it was run: (§2)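 T.b. brucei parasites were seeded and held 24 h at 37 °C/5% CO₂. Compounds were diluted in DMEM and added to give the MIC, defined as the lowest concentration at the plateau (>95% activity) of the Alamar blue assay. Wells were viewed by microscope after 24, 48 and 72 h, and sampled wells were counted by hemocytometer. Percentage killed was taken against puromycin (1.15 μM) and 0.4% DMSO controls, in duplicate.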

[3] = test system: Trypanosoma brucei brucei; test: Trypanocidal activity against Trypanosoma brucei brucei after 48 hrs by hemocytometry relative to control; type: functional; how it was run: as §2
Liver microsome [4] = test: Drug metabolism in human liver microsomes assessed as M+16 formation at 10 uM after 60 mins by LC-MS analysis in presence of NADPH/UDPGA; details: 1 h
[5] = test system: Trypanosoma brucei brucei; test: Antimicrobial activity against bloodstream form of Trypanosoma brucei brucei 427 after 48 hrs by alamar blue assay; type: functional, organism-based; details: Trypanosoma brucei, 427, 48 h
Liver microsome [6] = test: Drug metabolism in human liver microsomes assessed as M+32 formation at 1 uM after 60 mins by LC-MS analysis in presence of NADPH/UDPGA; type: ADME; details: 1 h
Liver microsome [7] = test: Drug metabolism in human liver microsomes assessed as M-111 formation at 1 uM after 60 mins by LC-MS analysis in presence of NADPH; type: ADME; details: 1 h
[8] = Partition coefficient, log D of the compound at pH 7.4 by HPLC method; type: physicochemical; details: octanol/water
How it was run: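 Distribution coefficient at pH 7.4 was measured chromatographically.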

[9] = test system: Trypanosoma brucei brucei; test: Trypanocidal activity against Trypanosoma brucei brucei after 24 hrs by hemocytometry relative to control; type: functional; how it was run: as §2
Liver microsome [10] = test: Drug metabolism in human liver microsomes assessed as M+32 formation at 10 uM after 60 mins by LC-MS analysis in presence of NADPH; details: 1 h
Liver microsome [11] = test: Intrinsic clearance in human liver microsomes at 1 uM after 60 mins by LC-MS analysis; type: ADME; details: 1 h
How it was run: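 In vitro intrinsic clearance was measured in human liver microsomes and expressed per mg protein. A hepatic extraction ratio (E_H) was predicted from the in vitro data.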

[12] = Kinetic solubility of the compound at 10 mg/ml at pH 2 by nephelometry; type: physicochemical; details: buffer, read-out: Kinetic_solubility; how it was run: as §1
[13] = Selectivity index, ratio of IC50 for HEK293 cells to IC50 for Trypanosoma brucei brucei 427; type: toxicity, cell-based; details: human, read-out: Ratio IC50
Liver microsome [14] = test: Drug metabolism in human liver microsomes assessed as M+16 formation at 10 uM after 60 mins by LC-MS analysis in presence of NADPH; details: 1 h
[15] = Plasma protein binding in human […] by chromatographic method; type: ADME, cell-free; details: read-out: PPB (converted)
How it was run: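 Human plasma protein binding was estimated by a chromatographic method.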

Liver microsome [16] = test: Drug level in human liver microsomes treated with N-(5-fluoropyridin-2-yl)-2-methylbenzamide at 10 uM after 60 mins by LC-MS analysis in presence of NADPH; details: 1 h
Plasmodium falciparum = test: Antimicrobial activity against erythrocytic stage of Plasmodium falciparum NF54 infected in human washed RBC assessed as [3H]-hypoxanthine incorporation incubated for 48 hrs prior to [3H]-hypoxanthine addition measured after 24 hrs by liquid scintillation counting analysis; type: functional, organism-based
L6 = test: Cytotoxicity against rat L6 cells after 70 hrs by alamar blue assay; type: cell-based; details: L6, 70 h
How it was run: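 Cytotoxicity on the rat skeletal myoblast L-6 strain, with podophyllotoxin as reference drug.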

Trypanosoma cruzi = test: Antimicrobial activity against amastigote form of Trypanosoma cruzi Tulahuen C2C4 infected in rat L6 cells after 96 hrs by microscopic analysis; details: Tulahuen C2C4, L6, 96 h
Leishmania donovani = test: Antimicrobial activity against amastigote form of Leishmania donovani MHOM/ET/67/L82 after 70 hrs by alamar blue assay; type: functional, organism-based; details: MHOM/ET/67/L82, 70 h
How it was run: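 Leishmania donovani MHOM-ET-67/L82 axenic amastigotes, with miltefosine as reference drug.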

[17] = test system: Trypanosoma brucei rhodesiense; test: Antimicrobial activity against bloodstream form of Trypanosoma brucei rhodesiense STIB 900 after 70 hrs by alamar blue assay; type: functional, organism-based; details: STIB 900, 70 h
How it was run: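 Trypanosoma brucei rhodesiense STIB 900 bloodstream-form trypomastigotes, with melarsoprol as reference drug.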

Liver microsome [18] = test: Drug level in human liver microsomes treated with N-(4-chloropyridin-2-yl)-3-fluoro-2-methylbenzamide at 1 uM after 60 mins by LC-MS analysis in presence of NADPH; type: ADME; details: 1 h
Liver microsome [19] = test: Drug metabolism in human liver microsomes assessed as M+16(II) formation at 1 uM after 60 mins by LC-MS analysis in presence of NADPH/UDPGA; type: ADME; details: 1 h
[20] = test system: Trypanosoma brucei brucei; test: Antimicrobial activity against bloodstream form of Trypanosoma brucei brucei 427 at 10 uM after 48 hrs by alamar blue assay; type: functional; details: Trypanosoma brucei, 427, 48 h
Liver microsome [21] = test: Drug metabolism in human liver microsomes assessed as M+16(I) formation at 10 uM after 60 mins by LC-MS analysis in presence of NADPH; details: 1 h
Liver microsome [22] = test: Drug metabolism in human liver microsomes assessed as M-2 formation at 10 uM after 60 mins by LC-MS analysis in presence of NADPH; details: 1 h
Liver microsome [23] = test: Drug metabolism in human liver microsomes at 1 uM after 60 mins in absence of NADPH/UDPGA by LC-MS analysis; type: ADME; details: 1 h
Liver microsome [24] = test: Drug metabolism in human liver microsomes assessed as M+16(II) formation at 10 uM after 60 mins by LC-MS analysis in presence of NADPH; details: 1 h
[25] = Selectivity index, ratio of IC50 for rat L6 cells to IC50 for bloodstream form of Trypanosoma brucei rhodesiense STIB 900; type: toxicity, cell-based; details: read-out: Ratio IC50
How it was run: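 Bloodstream-form trypomastigotes of T. b. rhodesiense STIB 900 run with melarsoprol as reference drug. The counter-screen used the rat skeletal myoblast L-6 line, with podophyllotoxin as reference. The index is the L-6 IC50 divided by the parasite IC50.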

| solubility kinetic [1] [µg/mL] | IC50 [5] [nM] | logD [8] | CLint (Liver microsome [11]) [µL/min/mg] | solubility kinetic [12] [µg/mL] | fraction unbound [15] | IC50 (Plasmodium falciparum) [µM] | IC50 (Trypanosoma cruzi) [µM] | IC50 [17] [nM] | Structure (SMILES) | Activity [2] [%] | Activity [3] [%] | Activity [9] [%] | selectivity ratio [13] | IC50 (L6) [µM] | IC50 (Leishmania donovani) [µM] | further results |
| --- | --- | --- | --- | --- | --- | --- | --- | --- | --- | --- | --- | --- | --- | --- | --- | --- |
| 12.5 (≈ 47.2 µM) | 470 | 2.3 | 254 | 12.5 (≈ 47.2 µM) | 0.283 | – | – | – | Cc1c(F)cccc1C(=O)Nc1cc(Cl)ccn1 | 98.8 | 83.7 | 64.23 | 177 | – | – | Drug metabolism (Liver microsome [4]): metabolite_detected; Drug metabolism (Liver microsome [6]): metabolite_detected; Drug metabolism (Liver microsome [7]): metabolite_detected; Drug metabolism (Liver microsome [10]): metabolite_detected; Drug metabolism (Liver microsome [14]): metabolite_detected |
| – | – | – | – | – | – | – | – | – | Cc1ccccc1C(=O)Nc1ccc(O)cn1 | – | – | – | – | – | – | Drug metabolism (Liver microsome [16]): metabolite_detected |
| 25 (≈ 101 µM) | 410 | 2.8 | 154 | 50 (≈ 201 µM) | 0.361 | 17 | 176 | 100 | Cc1c(C(=O)Nc2ccccn2)ccc(F)c1F | 99.9 | 99.95 | 92 | 205 | 308 | > 121 | – |
| 25 (≈ 110 µM) | 2100 | 2.8 | 129 | > 100 | 0.299 | 124 | 173 | 360 | Cc1ccnc(NC(=O)c2ccccc2C)c1 | – | – | – | > 37 | 146 | > 133 | – |
| 12.5 (≈ 50.7 µM) | 2100 | 3.4 | 128 | 25 (≈ 101 µM) | 0.134 | 88 | 168 | 610 | Cc1ccccc1C(=O)Nc1cc(Cl)ccn1 | – | – | – | > 38 | 224 | 168 | – |
| – | – | – | – | – | – | – | – | – | COc1ccc(C[C@H](N)C(=O)N[C@H]2[C@@H](O)[C@H](n3cnc4c(N(C)C)ncnc43)O[C@@H]2CO)cc1 [PUROMYCIN] | 100 | 100 | 100 | – | – | – | – |
| – | – | – | – | – | – | – | – | – | N=C(N)c1ccc(OCCCCCOc2ccc(C(=N)N)cc2)cc1 [PENTAMIDINE] | 100 | 100 | 58.1 | – | – | – | – |
| – | – | – | – | – | – | – | – | – | Cc1c(F)cccc1C(N)=O | – | – | – | – | – | – | Drug metabolism (Liver microsome [18]): metabolite_detected |
| – | – | – | – | – | – | – | – | – | Cc1ccccc1C(=O)N(O)c1ccc(F)cn1 | – | – | – | – | – | – | Drug metabolism (Liver microsome [16]): metabolite_detected |
| 25 (≈ 109 µM) | – | 2.7 | 43 | 25 (≈ 109 µM) | 0.44 | – | – | – | Cc1ccccc1C(=O)Nc1ccc(F)cn1 | – | – | – | – | – | – | Drug metabolism (Liver microsome [19]): metabolite_detected; inhibition at 10 µM [20]: 33%; Drug metabolism (Liver microsome [21]): metabolite_detected; Drug metabolism (Liver microsome [22]): metabolite_detected; Drug metabolism (Liver microsome [6]): metabolite_detected; Drug metabolism (Liver microsome [10]): metabolite_detected; Drug metabolism (Liver microsome [23]): metabolite_notdetected; Drug metabolism (Liver microsome [24]): metabolite_detected |
| > 100 | 1100 | 3.2 | 97 | > 100 | 0.119 | 48 | 100 | 45 | Cc1cc(Br)ccc1C(=O)Nc1ccccn1 | – | – | – | 60 | 193 | > 103 | selectivity ratio [25]: > 4000 |
| < 1.6 | 1700 | 4.7 | 27 | 1.6 (≈ 5.12 µM) | 0.017 | 9.7 | 71 | 61 | Cc1ccccc1C(=O)Nc1cc(C#Cc2ccccc2)ccn1 | – | – | – | > 51 | 198 | > 96 | – |
